Measurements pooled from the literature.
Compare with care: the assays were run in different laboratories.
HTR1F: 5-hydroxytryptamine receptor 1F (HTR1F, Homo sapiens, UniProt P30939)
DUOX2: DUOX2 (Homo sapiens, UniProt Q9NRD8)
MPO: Myeloperoxidase (MPO, Homo sapiens, UniProt P05164)

| Structure (SMILES) | target | assay | conditions | endpoint | value |
| --- | --- | --- | --- | --- | --- |
| CN(C)CCOC1=Cc2ccccc2Sc2ccc(Cl)cc21 | HTR1F | G protein activation, agonist, BRET | – | EC50 | 1.82 µM |
| Nc1ncnc2c1ncn2[C@@H]1O[C@H](COP(=O)(O)OP(=O)(O)OP(=O)(O)OP(=O)(O)OP(=O)(O)OC[C@H]2O[C@@H](n3cnc4c(N)ncnc43)[C@H](O)[C@@H]2O)[C@@H](O)[C@H]1O | adk (Escherichia coli, UniProt P69441) | binding, ITC | – | Kd | 0.2 µM |
| O=c1oc2cc(O)ccc2c2ccc(O)cc12 | Glutaminase kidney isoform, mitochondrial (GLS, Homo sapiens, UniProt O94925) | binding, SPR | – | Kd | 0.000266 µM |
| C[C@H]1COC2=C1C(=O)C(=O)c1c2ccc2c1CCCC2(C)C | DUOX2 | enzyme activity, inhibitor | cell membranes | IC50 | 2.1 µM |
| CC(C)CCC[C@@H](C)[C@H]1CC[C@H]2[C@@H]3CC[C@H]4C[C@H](N)CC[C@]4(C)[C@H]3CC[C@]12C | Phosphatidylinositol 3,4,5-trisphosphate 5-phosphatase 1 (INPP5D, Homo sapiens, UniProt Q92835) | enzyme activity, inhibitor, absorbance | pH 7.4 | IC50 | 22.4 µM |
| C[C@@H]1CN(C(=O)[C@@H]2CN(C(C)(C)C)C[C@H]2c2ccc(F)cc2F)C[C@H](C)[C@@]1(O)c1ccccc1 | Melanocortin receptor 4 (MC4R, Homo sapiens, UniProt P32245) | ligand displacement, radioligand | – | Ki | 0.199 µM |
| CN1CCN2c3ccccc3Cc3ccccc3C2C1 (stereo not shown) | HTR1F | G protein activation, agonist, BRET | – | EC50 | 0.0475 µM |
| O=c1oc(-c2cccnc2)nc2ccccc12 | Plasma kallikrein (KLKB1, Homo sapiens, UniProt P03952) | enzyme activity, inhibitor, absorbance | – | IC50 | > 50 µM |
| CCCC(=O)NCCCN1CCc2c([nH]c3ccc(Cl)cc23)C1 | Sodium-dependent noradrenaline transporter (SLC6A2, Homo sapiens, UniProt P23975) | transporter uptake, inhibitor | – | IC50 | 250 µM |
| COc1ccc(CNC(=O)c2cc3c(cc2[N+](=O)[O-])OCO3)cc1 | MPO | enzyme activity, inhibitor | – | IC50 | 4.5 µM |
| Cc1coc2c1C(=O)C(=O)c1c-2ccc2c1CCCC2(C)CO (stereo not shown) | DUOX2 | enzyme activity, inhibitor | cell membranes | IC50 | 8.9 µM |
| CC(=O)c1cccc(NC(=O)c2cc3c(cc2[N+](=O)[O-])OCO3)c1 | MPO | enzyme activity, inhibitor | – | IC50 | 10 µM |
| CCOc1ccccc1OCCN[C@H](C)Cc1ccc(OC)c(S(N)(=O)=O)c1 | Anoctamin-1 (Ano1, Mus musculus, UniProt Q8BHY3) | ion current, inhibitor, patch clamp | – | IC50 | 7.22 µM |
